Furin inh – human furin inhibitors, primary screen, biochemical, fluorescence intensity | P09958 | purified furin, fluorogenic substrate cleavage | inhibition, % at 20 µM or 30 µM | actives 0.061% (n = 220,000) | AID 463115, 2010; in the data active = inhibition above about 25%
Target sequence (P09958 108-714 limits assumed): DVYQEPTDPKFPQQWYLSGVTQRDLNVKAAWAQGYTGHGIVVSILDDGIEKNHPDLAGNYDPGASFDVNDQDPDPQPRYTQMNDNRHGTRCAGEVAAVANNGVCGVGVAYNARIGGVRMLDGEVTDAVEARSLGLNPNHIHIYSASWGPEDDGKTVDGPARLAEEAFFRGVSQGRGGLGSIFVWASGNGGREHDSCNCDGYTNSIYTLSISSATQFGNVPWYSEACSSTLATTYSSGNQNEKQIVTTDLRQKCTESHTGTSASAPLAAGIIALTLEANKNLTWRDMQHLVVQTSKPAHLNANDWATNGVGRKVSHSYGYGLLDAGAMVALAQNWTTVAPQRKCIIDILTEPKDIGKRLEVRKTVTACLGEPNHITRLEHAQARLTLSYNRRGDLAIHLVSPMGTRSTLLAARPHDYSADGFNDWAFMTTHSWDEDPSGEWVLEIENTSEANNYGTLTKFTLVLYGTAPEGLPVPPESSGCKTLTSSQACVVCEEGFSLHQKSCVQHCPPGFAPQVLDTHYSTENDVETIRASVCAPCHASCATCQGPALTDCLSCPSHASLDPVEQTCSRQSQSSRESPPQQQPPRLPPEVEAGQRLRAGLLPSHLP
EP2 antag – human EP2 receptor antagonists, primary screen, TR-FRET cAMP, C6 glioma cells; Prostaglandin E2 receptor EP2 subtype (Homo sapiens), P43116; C6 glioma cells expressing human EP2; cells stimulated with saturating PGE2; inhibition, % at 25 µM; actives 0.52% (n = 260,000);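 active = percent inhibition above 40 after rounding to a whole number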;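 also: rat C6 glioma host cells with rolipram phosphodiesterase inhibitor present; the protocol text gives 20 µM as final concentration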
EP2 mod – EP2 receptor modulators, cAMP readout, primary screen, cell-based, HTRF cAMP, PGE2 stimulation; EP2-expressing cells, cAMP HTRF FRET, PGE2 co-stimulation; induction, % at 25 µM; Prostaglandin E2 receptor EP2 subtype (Homo sapiens), P43116; actives 0.83% (n = 260,000);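 active = compounds whose cAMP rise, as percent of the full-agonist control response, exceeds 60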;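 also: rat C6 glioma line stably carrying human EP2 under a CMV promoter; the protocol text gives 20 µM as final concentration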
GASC-1 inh – inhibitors of GASC-1 histone demethylase, primary screen, biochemical, fluorescence, DELFIA europium | GST-JMJD2C(1-420) H3K9me3 demethylation | inhibition, % at 2.35 µM | actives 0.069% (n = 330,000) | AID 2099, 2009;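 active = more than half of a compound's replicate wells show inhibition beyond 50%, single wells judged on their own value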;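 also: signal counts dimethyl H3K9 product captured on neutravidin plate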
NR2E3 ag-1 – NR2E3 agonists in two-hybrid cells, primary screen, cell-based, luminescence, CHO-S, Gal4-NCOR/VP16-NR2E3; Photoreceptor-specific nuclear receptor (Homo sapiens), Q9Y5X4; luciferase; inhibition of corepressor binding, % at 3.98 µM; actives 0.35% (n = 360,000); AID 602229, 2012;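 active = inhibition above the mean of all tested compounds plus 3 SD, cut at about 70% in these data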;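 also: higher means lower luciferase signal from less NR2E3 corepressor binding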
NR2E3 ag-2 – inhibitors of NR2E3-RetCOR corepressor binding, primary screen, NR2E3 agonist project, biochemical, TR-FRET, GST-NR2E3, biotin-RetCOR. actives 0.12% (n = 320,000). 1536-well. inhibition of corepressor binding, % at 4.78 µM. Photoreceptor-specific nuclear receptor (Homo sapiens), Q9Y5X4;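 active = percent inhibition above the cutoff of mean plus 3 SD of all tested compounds, set per screening campaign, cut at about 20% in these data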
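Material: NR2E3–RetCOR corepressor complex / Incubation: Compound–protein incubation for 5 h at 4 °C / Dosing: compound at 4.8 µM, single dose / Detection: time-resolved FRET / Benchmarks: high control biotin, low control 0.6% DMSO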
A number is an active result; n = inactive; x = no result given; ! = a repeat was not active. Most compounds without a hit are left out; they make up all but 1.3% or so of the library.

SMILES	Furin inh	EP2 antag	EP2 mod	GASC-1 inh	NR2E3 ag-1	NR2E3 ag-2
Cn1c(=O)c(-c2ccccc2)nn2c3ccccc3nc12	n	n	n	52	n	n
COc1ccccc1CN(Cc1nc2ccccc2c(=O)[nH]1)S(=O)(=O)c1ccc(C)cc1	n	n	61	n	x	n
O=S(=O)(c1cccc(Br)c1)N1CCN(c2ncnc3scc(-c4ccccc4)c23)CC1	x	x	x	x	n	x
Cc1csc(N/N=C/c2ccc([N+](=O)[O-])cc2)n1	x	x	x	n	n	n
CSc1ccccc1NC(=O)CN(C)CC(=O)NCc1ccccc1	n	n	n	n	n	n
CCN(c1cccc2ccccc12)S(=O)(=O)c1ccc(Cl)nc1	n	n	65	n	n	n
COc1cc(OC)c(-c2c3cc(O)c(=O)cc-3oc3cc(O)c(O)cc23)cc1OC	n	n	n	n	n	n
O=C(CN1C(=O)c2cccc3cccc1c23)Nc1ccccc1C(=O)NC1CCCCC1	x	n	76	x	x	x
CCOc1cc(S(=O)(=O)n2c(C)nc3ccccc32)ccc1Cl	x	n	80	x	x	x
N#Cc1cc(-c2cccc(Cl)c2Cl)no1	x	n	n	x	x	x
O=C(O)CCc1ccc(-c2ccc(Cl)cc2)o1	n	n	n	n	n	n
COc1ccc(CCNc2nc(N3CCCCC3)nc(N3CCCCC3)n2)cc1OC	n	n	61	n	n	n
CCOC(=O)c1csc(N)c1-c1ccc([N+](=O)[O-])cc1	n	n	63	n	n	n
O=C(NCCO)Nc1ccc2nc(-c3ccco3)c(-c3ccco3)nc2c1	n	n	n	n	x	46
CCN(CC)c1ncnc2scc(C3COc4ccccc4O3)c12 (stereo unspecified)	n	n	64	n	n	n
CCCN1C(=O)c2ccc(C(=O)Nc3cc(C)ccc3O)cc2C1=O	x	x	x	57	n	n
CC(C)c1ccc(S(=O)(=O)N2CCN(CC(O)CN3CCOCC3)CC2)cc1 (stereo unspecified)	x	x	x	x	n	n
CCOC(=O)c1c(CC(C)C)csc1/N=C/C1C(=O)CC(C)(C)CC1=O	n	n	n	n	n	n
CC(=O)c1ccc(S(=O)(=O)N2CCCCCC2)cc1	x	94.5	n	x	x	x
CCCn1nnc(NC(=O)c2sc3ccccc3c2Cl)n1	n	64	n	n	n	n
Cc1ccc(C2=C(Cl)C(=O)C(c3ccc(C)cc3)=C(Cl)C2=O)cc1	x	46	n	x	x	x
CCOC(=O)c1c(-c2ccccc2)csc1NC(=O)COC	x	n	80	x	x	x
Cc1ccc(-n2c(=O)[nH]c3c(oc4ccccc43)c2=O)cc1	n	n	n	n	n	n
COC(=O)c1sc(-c2ccc(Cl)cc2)cc1NC(=O)c1ccccc1C(=O)O	n	53	n	n	n	n
O=C(Nc1cc2nn(-c3ccccc3)nc2cc1Cl)c1ccco1	n	n	n	n	n	n
SMILES	Furin inh	EP2 antag	EP2 mod	GASC-1 inh	NR2E3 ag-1	NR2E3 ag-2
CCOc1cc(C)nc(N2CCC(C(=O)Nc3ccccc3OCC)CC2)n1	n	n	92.2!	n	n	n
COc1ccc(C2C3=C(CC(C)(C)CC3=O)Nc3cc4c(cc32)OCO4)cc1 (stereo unspecified)	n	n	n	n	n	n
Cc1cccc(Oc2ccccc2NC(=O)c2cnccn2)c1	n	n	61	n	n	n
CCN1CCCC1CNCc1cc2c(C(C)(C)C)nn(-c3ccccc3)c2[nH]c1=O (stereo unspecified)	x	n	n	x	x	x
O=S(=O)(c1ccccc1)N1c2cc(Cl)ccc2Oc2nc3ccccc3nc21	n	n	61	x	n	n
c1ccc(Nc2nc(N3CCOCC3)nc(N3CCOCC3)n2)cc1	n	n	n	n	n	n
O=C1CCCC(=NCc2ccco2)C1	n	n	n	n	n	n
COC(=O)c1c(NC(=O)c2c(-c3ccccc3Cl)noc2C)sc2c1CCC2	n	x	n	n	n	n
COc1ccc(NC(=O)c2cc3c(-c4ccc(OC)c(OC)c4)nn(C)c3s2)cc1OC	n	43	n	n	n	n

Screening data deposited in PubChem BioAssay by several laboratories.
